From ChEMBL document CHEMBL3616436, “Synthesis, cytotoxicity and antimicrobial activity of thiourea derivatives incorporating 3-(trifluoromethyl)phenyl moiety” (Eur J Med Chem, 2015)
Converted amounts (≈) assume the structure as drawn.

Assays:
[1] = Cytotoxicity against African green monkey Vero 76 cells assessed as cell viability after 48 to 96 hrs by crystal violet staining; assay type: cell-based; conditions: chlorocebus sabaeus
[2] = tested on: Human immunodeficiency virus 1; experiment: Antiviral activity against HIV1 3B infected in human MT4 cells assessed as protection against virus-induced cytopathogenicity by MTT assay; assay type: functional, organism-based; conditions: Human immunodeficiency virus 1, 3B
[3] = tested on: Staphylococcus epidermidis; experiment: Antimicrobial activity against Staphylococcus epidermidis ATCC 35984 at 400 ug after 18 hrs by disc-diffusion method; assay type: functional; conditions: ATCC 35984, 18 h, read-out: IZ
In short: (§1)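 Disc diffusion on Mueller-Hinton II agar per CLSI; 9 mm paper discs loaded with 400 µg compound from DMSO solution, dried, placed on agar; growth inhibition zone diameter read after 18 h at 35°C.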

Micrococcus luteus [4] = experiment: Antimicrobial activity against Micrococcus luteus ATCC 10240 at 400 ug after 18 hrs by disc-diffusion method; assay type: functional; conditions: ATCC 10240, 18 h, read-out: IZ; in short: as §1
Staphylococcus aureus [5] = experiment: Antimicrobial activity against Staphylococcus aureus ATCC 25923 at 400 ug after 18 hrs by disc-diffusion method; assay type: functional; conditions: ATCC 25923, 18 h, read-out: IZ; in short: as §1
[6] = Antiviral activity against Bovine viral diarrhea virus 1-NADL ATCC VR-534 infected in MDBK cells assessed as protection against virus-induced cytopathogenicity after 3 to 4 days by MTT assay; assay type: functional, cell-based; conditions: Bovine viral diarrhea virus isolates and strains, ATCC VR-534, MDBK
In short: (§2)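 Cells seeded in 96-well plates (BHK 5x10^4, MDBK 3x10^4 cells/well), grown overnight to confluence, infected at m.o.i. 0.01 (BHK for Reo-1, MDBK for BVDV); serial compound dilutions in maintenance medium with 0.5% inactivated FBS added after 1 h; viability by MTT after 3–4 days at 37°C; EC50 for 50% protection by linear regression.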

[7] = tested on: Mammalian orthoreovirus 1; experiment: Antiviral activity against Reovirus type-1 ATCC VR-214 infected in BHK cells assessed as protection against virus-induced cytopathogenicity after 3 to 4 days by MTT assay; assay type: functional, cell-based; conditions: Mammalian orthoreovirus 1, ATCC VR-214, BHK; in short: as §2
[8] = tested on: Staphylococcus epidermidis; experiment: Antimicrobial activity against Staphylococcus epidermidis ATCC 35984 after 18 hrs by twofold serial microdilution method; assay type: functional; conditions: ATCC 35984, 18 h
[9] = tested on: Mycobacterium tuberculosis; experiment: Antimycobacterial activity against Mycobacterium tuberculosis H37Rv ATCC 25618; assay type: functional
In short: (§3)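 Classical test-tube successive-dilution method in Youmans' modification of Proskauer and Beck liquid medium with 10% bovine serum. Inoculum came from 14-day cultures. DMSO stock was 10 mg/mL, diluted geometrically in medium. Tubes were incubated at 37 °C. Concentrations tested were 3.1, 6.2, 12.5, 25, 50 and 100 µg/ml. MIC is the minimum concentration inhibiting growth relative to compound-free tubes.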

[10] = tested on: Staphylococcus epidermidis; experiment: Antimicrobial activity against Staphylococcus epidermidis ATCC 12228 at 400 ug after 18 hrs by disc-diffusion method; assay type: functional; conditions: ATCC 12228, 18 h, read-out: IZ; in short: as §1
Human alphaherpesvirus 1 = experiment: Antiviral activity against Human herpesvirus 1 KOS ATCC VR-1493 infected in African green monkey Vero 76 cells assessed as reduction of virus-plaque formation after 3 days by crystal violet staining; assay type: functional, organism-based; conditions: Human alphaherpesvirus 1, KOS ATCC VR1493, Vero, 72 h
In short: (§4)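 Plaque reduction: Vero-76 at 2x10^5 cells/well grown to confluent monolayers, infected 2 h at 50–100 PFU/well; after removing unadsorbed virus, overlay of D-MEM, 1% inactivated FBS, 0.75% methylcellulose with or without serial compound dilutions; 3 days at 37°C, fixed and stained with crystal violet in 50% ethanol, plaques counted; EC50 by linear regression.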

Staphylococcus aureus [11] = experiment: Antimicrobial activity against Staphylococcus aureus NCTC 4163 after 18 hrs by twofold serial microdilution method; assay type: functional; conditions: NCTC 4163, 18 h
[12] = Cytotoxicity against human MT4 cells; assay type: cell-based
Staphylococcus aureus [13] = experiment: Antimicrobial activity against Staphylococcus aureus ATCC 29213 after 18 hrs by twofold serial microdilution method; assay type: functional; conditions: ATCC 29213, 18 h
Staphylococcus aureus [14] = experiment: Antimicrobial activity against Staphylococcus aureus ATCC 29213 at 400 ug after 18 hrs by disc-diffusion method; assay type: functional; conditions: ATCC 29213, 18 h, read-out: IZ; in short: as §1
Vaccinia virus = experiment: Antiviral activity against Human Vaccinia virus ATCC VR-1549 infected in African green monkey Vero 76 cells assessed as reduction of virus-plaque formation after 3 days by crystal violet staining; assay type: functional, organism-based; conditions: Orthopoxvirus vaccinia, ATCC VR-1549, Vero, 72 h
Proteus vulgaris = experiment: Antimicrobial activity against Proteus vulgaris NCTC 4635 at 400 ug after 18 hrs by disc-diffusion method; assay type: functional; conditions: NCTC 4635, 18 h, read-out: IZ; in short: as §1
Enterococcus hirae = experiment: Antimicrobial activity against Enterococcus hirae ATCC 10541 at 400 ug after 18 hrs by disc-diffusion method; assay type: functional; conditions: ATCC 10541, 18 h, read-out: IZ; in short: as §1
[15] = tested on: Mycobacterium tuberculosis; experiment: Antimycobacterial activity against drug-sensitive Mycobacterium tuberculosis Spec. 192; assay type: functional; in short: as §3
Enterococcus faecalis = experiment: Antimicrobial activity against Enterococcus faecalis ATCC 29212 at 400 ug after 18 hrs by disc-diffusion method; assay type: functional; conditions: ATCC 29212, 18 h, read-out: IZ; in short: as §1
[16] = tested on: Staphylococcus epidermidis; experiment: Antimicrobial activity against Staphylococcus epidermidis ATCC 12228 after 18 hrs by twofold serial microdilution method; assay type: functional; conditions: ATCC 12228, 18 h
Bacillus subtilis = experiment: Antimicrobial activity against Bacillus subtilis ATCC 6633 at 400 ug after 18 hrs by disc-diffusion method; assay type: functional; conditions: ATCC 6633, 18 h, read-out: IZ; in short: as §1
Staphylococcus aureus [17] = experiment: Antimicrobial activity against Staphylococcus aureus ATCC 6538 after 18 hrs by twofold serial microdilution method; assay type: functional; conditions: ATCC 6538, 18 h
Yellow fever virus = experiment: Antiviral activity against Yellow fever virus 17D infected in BHK cells assessed as protection against virus-induced cytopathogenicity after 3 to 4 days by MTT assay; assay type: functional, cell-based
[18] = Cytotoxicity against bovine MDBK cells assessed as cell viability after 48 to 96 hrs by MTT assay; assay type: cell-based, Bos taurus; conditions: cattle
[19] = Cytotoxicity against BHK cells assessed as cell viability after 48 to 96 hrs by MTT assay; assay type: cell-based, Mesocricetus auratus; conditions: hamster
Coxsackievirus B5 = experiment: Antiviral activity against Human coxsackievirus B5 ATCC VR-29 infected in African green monkey Vero 76 cells assessed as reduction of virus-plaque formation after 3 days by crystal violet staining; assay type: functional, organism-based; conditions: Enterovirus B, ATCC VR-29, Vero, 72 h; in short: as §4
Staphylococcus aureus [20] = experiment: Antimicrobial activity against Staphylococcus aureus ATCC 6538 at 400 ug after 18 hrs by disc-diffusion method; assay type: functional; conditions: ATCC 6538, 18 h, read-out: IZ; in short: as §1
Staphylococcus aureus [21] = experiment: Antimicrobial activity against Staphylococcus aureus ATCC 25923 after 18 hrs by twofold serial microdilution method; assay type: functional; conditions: ATCC 25923, 18 h
Bacillus cereus = experiment: Antimicrobial activity against Bacillus cereus ATCC 11778 at 400 ug after 18 hrs by disc-diffusion method; assay type: functional; conditions: ATCC 11778, 18 h, read-out: IZ; in short: as §1
[22] = tested on: Vesicular stomatitis virus; experiment: Antiviral activity against Vesicular stomatitis virus ATCC VR 1540 infected in African green monkey Vero 76 cells assessed as reduction of virus-plaque formation after 2 days by crystal violet staining; assay type: functional, organism-based; conditions: ATCC VR 1540, Vero, 48 h
Micrococcus luteus [23] = experiment: Antimicrobial activity against Micrococcus luteus ATCC 9341 at 400 ug after 18 hrs by disc-diffusion method; assay type: functional; conditions: ATCC 9341, 18 h, read-out: IZ; in short: as §1
Staphylococcus aureus [24] = experiment: Antimicrobial activity against Staphylococcus aureus NCTC 4163 at 400 ug after 18 hrs by disc-diffusion method; assay type: functional; conditions: NCTC 4163, 18 h, read-out: IZ; in short: as §1
Poliovirus 1 = experiment: Antiviral activity against Poliovirus type 1 ATCC VR-1562 infected in African green monkey Vero 76 cells assessed as reduction of virus-plaque formation after 2 days by crystal violet staining; assay type: functional, organism-based; conditions: Enterovirus C, ATCC VR-1562, Vero, 48 h

**Q.** Which CC50 [1] does the source give for `Nc1nc2c(ncn2COCCO)c(=O)[nH]1` [ACYCLOVIR] here?
**A.** 13 µM

**Q.** With `Fc1ccc(NC(=S)Nc2cccc(C(F)(F)F)c2)cc1` as the molecule, how does the EC50 [2] read?
**A.** > 31 µM

**Q.** What about the zone of inhibition at 400 µg/disc [3] of the same molecule?
**A.** 25 mm

**Q.** And the zone of inhibition at 400 µg/disc (Micrococcus luteus [4])?
**A.** 28 mm

**Q.** And the zone of inhibition at 400 µg/disc (Staphylococcus aureus [5])?
**A.** 23 mm

**Q.** What about the EC50 [6] of the same molecule?
**A.** > 41 µM

**Q.** What about the EC50 [7] of the same molecule?
**A.** > 26 µM

**Q.** What about the MIC [8] of the same molecule?
**A.** 16 µg/mL (≈ 50.9 µM)

**Q.** What about the CC50 [1] of the same molecule?
**A.** 40 µM

**Q.** And the MIC [9]?
**A.** 25 µg/mL (≈ 79.5 µM)

**Q.** And the zone of inhibition at 400 µg/disc [10]?
**A.** 26 mm

**Q.** What about the EC50 (Human alphaherpesvirus 1) of the same molecule?
**A.** > 40 µM

**Q.** And the MIC (Staphylococcus aureus [11])?
**A.** 8 µg/mL (≈ 25.5 µM)

**Q.** What about the CC50 [12] of the same molecule?
**A.** 31 µM

**Q.** What about the MIC (Staphylococcus aureus [13]) of the same molecule?
**A.** 16 µg/mL (≈ 50.9 µM)

**Q.** What about the zone of inhibition at 400 µg/disc (Staphylococcus aureus [14]) of the same molecule?
**A.** 25 mm

**Q.** What about the EC50 (Vaccinia virus) of the same molecule?
**A.** > 40 µM

**Q.** And the zone of inhibition at 400 µg/disc (Proteus vulgaris)?
**A.** 14 mm

**Q.** And the zone of inhibition at 400 µg/disc (Enterococcus hirae)?
**A.** 30 mm

**Q.** What about the MIC [15] of the same molecule?
**A.** 25 µg/mL (≈ 79.5 µM)

**Q.** What about the zone of inhibition at 400 µg/disc (Enterococcus faecalis) of the same molecule?
**A.** 20 mm

**Q.** What about the MIC [16] of the same molecule?
**A.** 16 µg/mL (≈ 50.9 µM)

**Q.** And the zone of inhibition at 400 µg/disc (Bacillus subtilis)?
**A.** 25 mm

**Q.** What about the MIC (Staphylococcus aureus [17]) of the same molecule?
**A.** 16 µg/mL (≈ 50.9 µM)

**Q.** And the EC50 (Yellow fever virus)?
**A.** > 26 µM

**Q.** What about the CC50 [18] of the same molecule?
**A.** 41 µM

**Q.** What about the CC50 [19] of the same molecule?
**A.** 26 µM

**Q.** And the EC50 (Coxsackievirus B5)?
**A.** > 40 µM

**Q.** What about the zone of inhibition at 400 µg/disc (Staphylococcus aureus [20]) of the same molecule?
**A.** 25 mm

**Q.** And the MIC (Staphylococcus aureus [21])?
**A.** 8 µg/mL (≈ 25.5 µM)

**Q.** And the zone of inhibition at 400 µg/disc (Bacillus cereus)?
**A.** 23 mm

**Q.** What about the EC50 [22] of the same molecule?
**A.** > 40 µM

**Q.** What about the zone of inhibition at 400 µg/disc (Micrococcus luteus [23]) of the same molecule?
**A.** 28 mm

**Q.** And the zone of inhibition at 400 µg/disc (Staphylococcus aureus [24])?
**A.** 27 mm

**Q.** What about the EC50 (Poliovirus 1) of the same molecule?
**A.** > 40 µM

**Q.** What does the source list for `C[C@@]1(O)[C@H](O)[C@@H](CO)O[C@H]1n1cnc2c(=O)[nH]c(N)nc21` [2'-B-METHYL-GUANOSINE]?
**A.** EC50 [6]: 1.1 µM; EC50 (Yellow fever virus): 1.9 µM; CC50 [18]: > 10 µM; CC50 [19]: > 100 µM
